Experimental data as given in ChEMBL document CHEMBL4190396, “Discovery of Novel Small-Molecule Inhibitors of NF-κB Signaling with Antiinflammatory and Anticancer Properties” (J Med Chem, 2018).
pIC50: −log10 of the molar value. Activity calls are given as the source filed them. The rule behind the calls is not given here.

Assays:
[1] = target: Toll-like receptor 1/2 (Homo sapiens) (UniProt O60603+Q15399); assay: Antagonist activity at human TLR1/2 expressed in HEK293 cells assessed as decrease in Pam3CSK4-induced NF-kappaB activation-mediated SEAP production at 10^-9 to 10^-5 M after 24 hrs by Quanti-blue-based assay; assay type: cell-based
Summary of the method: (§1)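 HEK293 cells stably carrying a human TLR plus an NF-κB-driven SEAP reporter, seeded 5×10^4/well for 24 h at 37 °C, then stimulated: Pam3CSK4 100 µg/mL (TLR1/2), Pam2CSK4 100 µg/mL, poly I:C 5 µg/mL (TLR3), LPS 20 ng/mL (TLR4), flagellin 100 ng/mL (TLR5), R848 1 µg/mL (TLR7, TLR8), CpG-ODN2006 1 µg/mL (TLR9). After 24 h with compound, supernatant mixed with QUANTI-Blue, 1 h 37 °C, OD 620 nm.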

HeLa [2] = assay: Induction of apoptosis in human HeLa cells after 24 hrs by Annexin-V FITC/propidium iodide staining based flow cytometry; assay type: functional, cell-based
Summary of the method: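 HeLa cells, 3×10^5/well, attached 24 h, then DMSO or 5, 10, 20 µM for 24 h; harvested with EDTA-free 0.25% trypsin, Annexin V-FITC/PI double stained, flow cytometry; early plus late apoptotic fractions counted; three independent experiments.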

TLR2/TLR6 (Homo sapiens) = TLR2/TLR6 (Homo sapiens) (UniProt O60603+Q9Y2C9); assay: Antagonist activity at human TLR2/6 expressed in HEK293 cells assessed as decrease in Pam2CSK4-induced NF-kappaB activation-mediated SEAP production at 10^-9 to 10^-5 M after 24 hrs by Quanti-blue-based assay; assay type: cell-based; summary of the method: as §1
HEK293 = assay: Cytotoxicity against HEK293 cells expressing human TLR7 assessed as reduction in cell viability up to 20 uM after 24 hrs by WST-1 assay; assay type: cell-based; conditions: hek293, 24 h
Summary of the method: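 HEK hTLR7 cells seeded 5×10^4/well, 24 h, then exposed to a concentration series for 24 h; WST-1 reagent added at 37 °C until colour developed (30 min–2 h), absorbance 450 nm.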

[3] = target: Tumor necrosis factor receptor superfamily member 1A (Homo sapiens, UniProt P19438); assay: Inhibition of TNFR in TLR null HEK-blue cells assessed as decrease in TNFalpha-stimulated NF-kappaB activation-mediated SEAP production after 24 hrs by Quanti-blue-based assay; assay type: cell-based
[4] = target: Protein kinase C (PKC) (Homo sapiens) (UniProt O94806+P41743+P17252+P05129+Q05655+P05771+Q05513+Q02156+P24723+Q15139+Q04759); assay: (§2) Inhibition of PKC in HEK-blue cells expressing human TLR7 assessed as inhibition of PMA-induced NF-kappaB activation-mediated SEAP production after 24 hrs by Quanti-blue-based assay; assay type: cell-based
Protein kinase C (PKC) = assay: as §2; assay type: cell-based
[5] = target: Inhibitor of nuclear factor kappa-B kinase subunit alpha/beta (Mus musculus) (UniProt Q60680+O88351); assay: Inhibition of IKK-alphabeta in mouse RAW264.7 cells assessed as reduction in LPS-induced IKK-alphabeta phosphorylation at 1 to 10 uM preincubated for 1 hr followed by LPS stimulation for 15 to 30 mins by Western blot method; assay type: cell-based
Summary of the method: (§3)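 RAW 264.7 cells, 3×10^6 per dish overnight, pretreated 1 h with 1, 5 or 10 µM, then LPS 100 ng/mL for 15 or 30 min; nuclear/cytoplasmic lysates (20–30 µg) run on 10% SDS-PAGE, immunoblotted for phospho/total proteins, GAPDH loading control, ECL, densitometry; three independent experiments.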

[6] = target: NF-kappa-B inhibitor alpha (Mus musculus) (UniProt Q9Z1E3); assay: Inhibition of LPS-induced IkB-alpha phosphorylation in mouse RAW264.7 cells at 1 to 10 uM preincubated for 1 hr followed by LPS stimulation for 15 to 30 mins by Western blot method; assay type: cell-based; summary of the method: as §3
RAW264.7 [7] = assay: Inhibition of LPS-induced PI3K-mediated AKT phosphorylation in mouse RAW264.7 cells at 1 to 10 uM preincubated for 1 hr followed by LPS stimulation for 15 to 30 mins by Western blot method; assay type: cell-based; summary of the method: as §3
RAW264.7 [8] = assay: Inhibition of LPS-induced ERK phosphorylation in mouse RAW264.7 cells at 1 to 10 uM preincubated for 1 hr followed by LPS stimulation for 15 to 30 mins by Western blot method; assay type: cell-based; summary of the method: as §3
[9] = target: Proto-oncogene tyrosine-protein kinase Src (Mus musculus) (UniProt P05480); assay: Inhibition of LPS-induced SRC phosphorylation in mouse RAW264.7 cells preincubated for 1 hr followed by LPS stimulation for 30 mins by Western blot method; assay type: cell-based; summary of the method: as §3
[10] = target: Tyrosine-protein kinase SYK (Mus musculus) (UniProt P48025); assay: Inhibition of LPS-induced SYK phosphorylation in mouse RAW264.7 cells preincubated for 1 hr followed by LPS stimulation for 30 mins by Western blot method; assay type: cell-based; summary of the method: as §3
RAW264.7 [11] = assay: Antiinflammatory activity in mouse RAW264.7 cells assessed as decrease in LPS-induced TNFalpha production preincubated for 30 mins followed by LPS stimulation measured after 18 hrs by ELISA; assay type: functional, cell-based
Summary of the method: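 RAW 264.7 cells, 1.5×10^6/well, 24 h, medium refreshed; pretreated with increasing compound 30 min, then LPS 100 ng/mL for 18 h; supernatant TNF-α quantified by sandwich ELISA against recombinant mouse standards.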

RAW264.7 [12] = assay: Antiinflammatory activity in mouse RAW264.7 cells assessed as decrease in LPS-induced NO production after 18 hrs by DAN assay; assay type: functional, cell-based
Summary of the method: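 RAW 264.7 cells at 2×10^5 cells/mL, 24 h, medium refreshed, then LPS 100 ng/mL with or without graded compound for 18 h; nitrite in medium reacted with 2,3-diaminonaphthalene (0.05 mg/mL in 0.62 M HCl), 15 min in dark, as NO readout. n = 3, mean ± SD.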

HeLa [13] = assay: Cell cycle arrest in human HeLa cells assessed as accumulation at S phase at 20 uM after 24 hrs by propidium iodide staining based flow cytometry (reference value: 34.9%); assay type: functional
Summary of the method: (§4)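 HeLa cells, 3×10^5/well, attached overnight, switched to serum-free medium for synchronisation, then DMSO or 5, 10, 20 µM for 24 h; cells fixed, PI-stained, G0/G1, S and G2/M fractions by flow cytometry; n = 3, mean ± SD.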

HeLa [14] = assay: Cell cycle arrest in human HeLa cells assessed as accumulation at G0/G1 phase after 24 hrs by propidium iodide staining based flow cytometry; assay type: functional; summary of the method: as §4

Sequence of Tumor necrosis factor receptor superfamily member 1A (P19438 whole entry): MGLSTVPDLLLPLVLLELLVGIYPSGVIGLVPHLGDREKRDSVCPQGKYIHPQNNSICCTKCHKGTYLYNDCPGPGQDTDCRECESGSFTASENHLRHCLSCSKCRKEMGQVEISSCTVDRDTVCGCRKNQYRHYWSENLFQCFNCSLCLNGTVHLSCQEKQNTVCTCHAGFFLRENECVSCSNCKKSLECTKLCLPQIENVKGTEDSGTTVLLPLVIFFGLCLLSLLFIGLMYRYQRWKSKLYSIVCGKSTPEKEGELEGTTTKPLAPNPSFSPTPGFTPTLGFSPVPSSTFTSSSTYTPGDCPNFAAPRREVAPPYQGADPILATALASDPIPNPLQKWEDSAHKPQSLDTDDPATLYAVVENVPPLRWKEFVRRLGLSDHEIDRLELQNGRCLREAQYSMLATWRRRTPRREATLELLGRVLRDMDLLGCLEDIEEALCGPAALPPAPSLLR
Sequence of Tyrosine-protein kinase SYK (Mus musculus) (P48025 whole entry, looked up): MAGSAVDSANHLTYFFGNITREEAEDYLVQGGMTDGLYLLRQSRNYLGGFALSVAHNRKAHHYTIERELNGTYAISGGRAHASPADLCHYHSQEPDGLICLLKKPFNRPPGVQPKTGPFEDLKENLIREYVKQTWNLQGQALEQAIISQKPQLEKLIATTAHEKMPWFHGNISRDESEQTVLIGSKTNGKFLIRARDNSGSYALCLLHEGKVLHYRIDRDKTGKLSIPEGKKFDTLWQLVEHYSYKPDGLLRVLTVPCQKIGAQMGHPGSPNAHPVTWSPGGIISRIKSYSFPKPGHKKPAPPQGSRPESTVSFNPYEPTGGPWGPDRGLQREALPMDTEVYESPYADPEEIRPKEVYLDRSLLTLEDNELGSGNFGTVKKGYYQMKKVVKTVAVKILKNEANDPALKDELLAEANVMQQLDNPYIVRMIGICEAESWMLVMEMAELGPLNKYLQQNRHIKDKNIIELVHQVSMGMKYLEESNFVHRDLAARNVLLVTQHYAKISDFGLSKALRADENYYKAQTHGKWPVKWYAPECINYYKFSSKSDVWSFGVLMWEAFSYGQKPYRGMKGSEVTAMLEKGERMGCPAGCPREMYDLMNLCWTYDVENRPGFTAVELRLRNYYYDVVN
Sequence of Proto-oncogene tyrosine-protein kinase Src (Mus musculus) (P05480 2-535 limits assumed): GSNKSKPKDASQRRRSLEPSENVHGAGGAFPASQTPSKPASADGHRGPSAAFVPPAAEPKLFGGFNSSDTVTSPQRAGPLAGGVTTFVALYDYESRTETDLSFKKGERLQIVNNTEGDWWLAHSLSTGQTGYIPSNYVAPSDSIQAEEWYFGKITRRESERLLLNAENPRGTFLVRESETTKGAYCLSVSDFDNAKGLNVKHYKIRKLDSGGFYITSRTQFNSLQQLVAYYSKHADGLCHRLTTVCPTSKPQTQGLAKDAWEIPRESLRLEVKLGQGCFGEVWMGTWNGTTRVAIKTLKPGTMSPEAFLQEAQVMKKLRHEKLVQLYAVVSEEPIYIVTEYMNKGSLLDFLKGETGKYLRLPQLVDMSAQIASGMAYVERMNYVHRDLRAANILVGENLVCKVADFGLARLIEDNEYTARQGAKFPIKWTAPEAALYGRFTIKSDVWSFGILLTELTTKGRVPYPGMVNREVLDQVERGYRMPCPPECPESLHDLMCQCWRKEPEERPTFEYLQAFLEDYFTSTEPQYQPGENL
Sequence of NF-kappa-B inhibitor alpha (Mus musculus) (Q9Z1E3 whole entry): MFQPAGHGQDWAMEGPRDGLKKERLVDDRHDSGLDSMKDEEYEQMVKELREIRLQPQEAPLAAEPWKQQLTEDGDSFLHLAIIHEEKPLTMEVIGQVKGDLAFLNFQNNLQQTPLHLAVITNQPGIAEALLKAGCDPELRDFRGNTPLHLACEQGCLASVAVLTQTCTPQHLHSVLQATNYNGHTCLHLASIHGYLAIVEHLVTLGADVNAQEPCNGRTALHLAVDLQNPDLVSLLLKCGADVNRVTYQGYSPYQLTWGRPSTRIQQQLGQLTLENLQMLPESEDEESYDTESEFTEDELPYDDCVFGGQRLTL

O=C(NNC(=O)c1csc(-c2ccc(Cl)cc2Cl)n1)c1ccccn1
inhibition [1]: Active | Activity (HeLa [2]): Dose-dependent effect | inhibition (TLR2/TLR6 (Homo sapiens)): Active | Activity (HEK293): Non-Toxic | pIC50 [3]: 6.11 | inhibition [4]: Dose-dependent effect | IC50 (Protein kinase C (PKC)): 590 nM | inhibition [5]: Active | inhibition [6]: Active | inhibition (RAW264.7 [7]): Active | inhibition (RAW264.7 [8]): inactive | inhibition [9]: Dose-dependent effect | inhibition [10]: Dose-dependent effect | Activity (RAW264.7 [11]): Dose-dependent effect | Activity (RAW264.7 [12]): Active | Activity (HeLa [13]): 29.1% | Activity (HeLa [14]): Dose-dependent effect
